Experimental data reported in ChEMBL document CHEMBL4765226, “Identification of a Human Toll-Like Receptor (TLR) 8-Specific Agonist and a Functional Pan-TLR Inhibitor in 2-Aminoimidazoles” (J Med Chem, 2016).
Calls of active or inactive are those of the source. No cut-off for these calls is given here.

How the values were obtained:
[1] = biological target: T1, Toll-like receptor 8 (Homo sapiens) (UniProt Q9NR97); experiment: Agonist activity at TLR8 in human monocytes assessed as induction of NF-kappaB phosphorylation measured after 15 mins in presence of 10% FBS by Alexa fluor 647 dye based flow cytometry analysis; format: cell-based; conditions: Monocyte, filed as agonist, in the assay text read “PE-Cy7 dye” for “Alexa fluor 647 dye”
T1 sequence (whole entry): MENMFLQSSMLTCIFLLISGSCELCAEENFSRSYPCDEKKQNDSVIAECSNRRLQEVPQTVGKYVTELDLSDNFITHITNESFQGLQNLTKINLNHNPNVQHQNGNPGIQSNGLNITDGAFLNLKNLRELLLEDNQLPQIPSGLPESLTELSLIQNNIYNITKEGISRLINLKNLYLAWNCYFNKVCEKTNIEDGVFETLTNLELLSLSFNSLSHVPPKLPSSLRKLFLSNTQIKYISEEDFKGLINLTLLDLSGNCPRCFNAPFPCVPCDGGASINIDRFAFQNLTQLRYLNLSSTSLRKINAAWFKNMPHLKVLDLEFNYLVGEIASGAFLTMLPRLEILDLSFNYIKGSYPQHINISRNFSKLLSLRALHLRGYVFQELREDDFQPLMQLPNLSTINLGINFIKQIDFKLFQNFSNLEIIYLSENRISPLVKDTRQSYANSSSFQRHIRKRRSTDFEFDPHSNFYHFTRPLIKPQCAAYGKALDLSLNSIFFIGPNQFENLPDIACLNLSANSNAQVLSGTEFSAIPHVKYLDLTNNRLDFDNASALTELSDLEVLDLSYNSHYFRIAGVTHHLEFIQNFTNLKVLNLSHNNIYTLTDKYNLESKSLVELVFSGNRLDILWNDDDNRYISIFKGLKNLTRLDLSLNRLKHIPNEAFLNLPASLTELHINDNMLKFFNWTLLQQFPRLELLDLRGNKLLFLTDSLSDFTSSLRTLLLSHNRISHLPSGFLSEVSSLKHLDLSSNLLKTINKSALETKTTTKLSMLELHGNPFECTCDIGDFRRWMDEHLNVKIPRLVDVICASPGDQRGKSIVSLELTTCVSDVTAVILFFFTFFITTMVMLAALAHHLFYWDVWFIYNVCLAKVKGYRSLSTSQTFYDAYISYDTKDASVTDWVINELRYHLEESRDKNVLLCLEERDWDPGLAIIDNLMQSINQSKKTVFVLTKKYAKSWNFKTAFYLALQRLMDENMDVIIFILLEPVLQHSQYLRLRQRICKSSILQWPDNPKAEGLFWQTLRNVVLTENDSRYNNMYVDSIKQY
Outline: (§1)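 Whole human blood with anticoagulant was added to serial compound dilutions in RPMI with 10% FBS and held at 37 °C for 15 min. Samples were lysed and fixed three times, permeabilized in ice-cold methanol for 30 min, then stained on ice for 60 min with anti-NF-κB p65-PECy7, p38MAPK-PE and ERK1/2-AlexaFluor 647. Flow cytometry acquired 100,000 gated events; monocytes and polymorphonuclear cells were gated.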

[2] = biological target: T1, Toll-like receptor 8 (Homo sapiens); experiment: Agonist activity at TLR8 in human PBMC cells assessed as induction of TNFalpha production incubated for 16 hrs by immunoassay; format: cell-based; conditions: filed as agonist
Outline: (§2)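 Fresh human PBMCs isolated from venous blood, plated at 10^5 cells in 100 µL per well and stimulated for 16 h with graded concentrations of compound. Supernatants were collected by centrifugation and assayed in duplicate with a multiplexed cytokine/chemokine magnetic bead array.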

[3] = biological target: T1, Toll-like receptor 8 (Homo sapiens); experiment: Agonist activity at TLR8 in human PBMC cells assessed as induction of MCP1 production incubated for 16 hrs by immunoassay; format: cell-based; conditions: filed as agonist; outline: as §2
[4] = biological target: T1, Toll-like receptor 8 (Homo sapiens); experiment: Agonist activity at TLR8 in human PBMC cells assessed as induction of MIP-1beta production incubated for 16 hrs by immunoassay; format: cell-based; conditions: filed as agonist; outline: as §2
[5] = biological target: T1, Toll-like receptor 8 (Homo sapiens); experiment: Agonist activity at TLR8 in human PBMC cells assessed as induction of IFNgamma production incubated for 16 hrs by immunoassay; format: cell-based; conditions: filed as agonist; outline: as §2
[6] = biological target: T1, Toll-like receptor 8 (Homo sapiens); experiment: Agonist activity at TLR8 in human PBMC cells assessed as induction of IL-6 production incubated for 16 hrs by immunoassay; format: cell-based; conditions: filed as agonist; outline: as §2
[7] = biological target: T1, Toll-like receptor 8 (Homo sapiens); experiment: Agonist activity at TLR8 in human polymorphonuclear leucocyte cells assessed as induction of NF-kappaB phosphorylation measured after 15 mins in presence of 10% FBS by Alexa fluor 647 dye based flow cytometry analysis; format: tissue-based; conditions: filed as agonist, in the assay text read “PE-Cy7 dye” for “Alexa fluor 647 dye”; outline: as §1
[8] = biological target: T1, Toll-like receptor 8 (Homo sapiens); experiment: Agonist activity at TLR8 in human PBMC cells assessed as induction of IL-1beta production incubated for 16 hrs by immunoassay; format: cell-based; conditions: filed as agonist; outline: as §2
[9] = biological target: T1, Toll-like receptor 8 (Homo sapiens); experiment: Agonist activity at TLR8 in human PBMC cells assessed as induction of MIP-1alpha production incubated for 16 hrs by immunoassay; format: cell-based; conditions: filed as agonist; outline: as §2
[10] = biological target: T1, Toll-like receptor 8 (Homo sapiens); experiment: Agonist activity at TLR8 in human PBMC cells assessed as induction of IL-12p40 production incubated for 16 hrs by immunoassay; format: cell-based; conditions: filed as agonist; outline: as §2

| Activity [1] | Activity [2] | Activity [3] | Activity [4] | Activity [5] | Activity [6] | Activity [7] | Activity [8] | Activity [9] | Activity [10] | Structure (SMILES) |
| --- | --- | --- | --- | --- | --- | --- | --- | --- | --- | --- |
| Dose-dependent effect | Active | Active | Active | Active | Active | Dose-dependent effect | Active | Active | Active | CCCCCn1c(N)nc2c(C)cccc21 |
| Dose-dependent effect |  |  |  |  |  | Dose-dependent effect |  |  |  | CCCCCc1cc2ccccc2nc1N |
| Dose-dependent effect |  |  |  |  |  | Dose-dependent effect |  |  |  | CCCCCc1cc2c(CCCCCN)cccc2nc1N |
